CHRM5 PAM – CHRM5 positive allosteric modulation. actives 0.3% (n = 360,000). activation, % at 3 µM. CHO-K1 hM5, Fluo-8 calcium, ACh EC20 PAM; 0% = ACh EC20, 100% = ACh EC100. P08912;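 active means activation above the run cutoff, the mean activation of all test compounds plus 3 SD, cut at about 18% in these data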
Target sequence (P08912 whole entry, looked up): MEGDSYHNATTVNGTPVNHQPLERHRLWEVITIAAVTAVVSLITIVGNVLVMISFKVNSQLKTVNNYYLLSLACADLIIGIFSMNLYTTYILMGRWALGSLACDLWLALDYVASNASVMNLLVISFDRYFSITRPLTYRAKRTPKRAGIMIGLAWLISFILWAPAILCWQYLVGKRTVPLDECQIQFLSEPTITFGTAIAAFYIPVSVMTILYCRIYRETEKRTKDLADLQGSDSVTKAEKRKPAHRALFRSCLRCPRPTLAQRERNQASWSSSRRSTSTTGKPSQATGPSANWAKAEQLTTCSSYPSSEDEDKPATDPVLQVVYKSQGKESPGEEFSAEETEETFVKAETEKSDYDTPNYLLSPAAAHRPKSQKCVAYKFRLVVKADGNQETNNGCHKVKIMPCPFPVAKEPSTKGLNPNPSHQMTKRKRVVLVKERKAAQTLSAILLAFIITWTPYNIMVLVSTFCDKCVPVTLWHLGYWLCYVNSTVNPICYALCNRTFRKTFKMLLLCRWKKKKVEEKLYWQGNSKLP
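Test system: CHO-K1 hM5 cells / Doses: single-point, 3 µM nominal / Times: Post-acetylcholine fluorescence recording 140 s / Technique: Fluo-8 calcium fluorescence / Measure: Max/basal fluorescence ratio as % of EC20–EC100 ACh window / Benchmarks: low control EC20 acetylcholine (0%), high control EC100 acetylcholine (100%) / Replicates: one well per compound, no replicates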
M1 antag – blocks human M1 muscarinic receptor; CHO-K1 hM1, Fluo-8 calcium fluorescence, ACh EC80 antagonist; AID 588852; inhibition, % at 3 µM; actives 1.3% (n = 360,000);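 active means percent inhibition above its own plate's cutoff, namely the mean of that plate's compound wells plus 3 SD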;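 further: peak over basal fluorescence ratio during 140 s after agonist addition; 0% = ACh EC80 plus DMSO and 100% = DMSO alone without agonist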
CHRM5 agonist – CHRM5 agonism in calcium assay | P08912 | CHO-K1 hM5 cells, Fluo-8 calcium fluorescence; 0% DMSO wells, 100% maximal acetylcholine response | activation, % at 3 µM | actives 0.19% (n = 360,000) | AID 624037;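 active means activation above the run's mean over test compounds plus 3 SD, cut at about 23% in these data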;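 further: signal is peak over basal fluorescence ratio across the kinetic read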
M1 PAM – positive allosteric modulators of human M1 muscarinic receptor; P11229; CHO-K1 hM1, Fluo-8 calcium fluorescence, ACh EC20; 0% = ACh EC20, 100% = maximal ACh; activation, % at 3 µM; actives 0.088% (n = 360,000); AID 588819; in the data active means activation above about 19%, passing the limit was not always enough
M1 ag – activates human CHRM1 receptor | P11229 | CHO-K1 hM1, Fluo-8 calcium fluorescence, agonist mode; 0% DMSO, 100% acetylcholine EC100 | activation, % at 3 µM | actives 0.33% (n = 360,000);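 active means activation above the run's mean compound activation plus 3 SD, cut at about 16% in these data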;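 further: peak over basal fluorescence ratio within a 140 s kinetic read after compound addition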
M5 antag – blocks acetylcholine activation of human M5 receptor; P08912; CHO-hM5 cells, Fluo-8 calcium fluorescence, ACh EC80; inhibition, % at 3 µM; actives 0.59% (n = 360,000); AID 624040;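 active means inhibition above a per-plate cutoff, the mean of that plate's test compounds plus 3 SD, cut at about 27% in these data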;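 further: 0% = acetylcholine EC80 with DMSO and 100% = DMSO without agonist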
Numbers without * were called inactive; x = no result given. Shown are actives, neighbours in structure and some others; about 2% of the full set was active somewhere.

SMILES	CHRM5 PAM	M1 antag	CHRM5 agonist	M1 PAM	M1 ag	M5 antag
Cn1c(CCN2CCN(c3ccccc3)CC2)nc2cc(NC(=O)c3ccco3)ccc21	-4	46*	-5	-19	-5	4
C=CCNC(=S)N1CCC(Cc2ccccc2)CC1	1	-6	-4	9	-4	-5
COc1ccc(S(=O)(=O)N2CCOCC2)cc1NC(=O)c1ccc(Cl)cc1	-4	29*	0	-10	-2	11
O=C(c1cc([N+](=O)[O-])ccc1N1CCOCC1)N1CCN(c2ccc([N+](=O)[O-])cc2)CC1	-4	32*	-4	-11	-6	7
CC1(C(=O)Nc2ccc3c(c2)OCO3)Cc2c(-c3cccc(C(N)=O)c3)ccnc2O1 (centres undefined)	0	-6	2	7	1	2
Oc1ccccc1N1CCN(C(=S)Nc2ccc(SC(F)F)cc2)CC1	-5	25	8	-6	2	4
COc1ccccc1CNc1nc(NCc2cccc(OC)c2OC)c2sccc2n1	-20	32	2	-24	0	31*
S=C(Nc1ccc(Cl)cc1)NC1CCCCC1	-11	1	1	-5	0	7
CCCCCCn1nc(C(=O)OCC(=O)c2c(N)n(C)c(=O)n(C)c2=O)c2ccccc2c1=O	-26	39*	-7	-17	-2	21
O=C(O)C1Nc2c(C(F)(F)F)ccc(Cl)c2C2C=CCC12 (centres undefined)	19*	-13	-2	17	2	-9
CCN(CC(=O)Nc1ccc(NC(C)=O)cc1)C(=O)c1ccc(N(C)S(=O)(=O)c2ccc(C)cc2)cc1	1	5	-2	3	-8	10
CNC(C)C(=O)NC(C(=O)N1CCCC1C(=O)Nc1ccc2ncccc2c1)C(C)C (centres undefined)	14	-17	2	32*	2	-5
COc1ccc(CCn2c(C)nc3c(c(=O)c4ccccc4n3C)c2=O)cc1	-12	23	-2	-24	-7	12
CCCCCCCCNc1ncnc2ccccc12	-15	29*	3	-11	-2	43*
O=C(NC1CC1)C1CCN(C2CCN(C(=O)/C=C/c3cccc(F)c3F)CC2)CC1	3	-2	-5	0	-2	5
CN(C)CCCN(C(=O)c1ccco1)c1nc2c(F)cccc2s1	-31	47*	-20	-15	7	20
COc1ccc(CCN2C(=O)CSCC2(C)C(=O)Nc2ccc3c(c2)OCCO3)cc1OC (centres undefined)	3	x	0	x	x	1
COCCNc1nc(Nc2ccccc2Cl)c2sccc2n1	-5	-8	2	-2	-1	2
CCOC(=O)C1CCCN(c2cc(=O)n(Cc3ccc(F)cc3)c(=O)[nH]2)C1 (centres undefined)	-3	1	24*	-9	22*	-6
Nc1c(C(=O)CSc2nccn2-c2ccc(Cl)cc2)c(=O)[nH]c(=O)n1C1CC1	18*	-9	-1	9	-3	-2
CNS(=O)(=O)c1ccc(CNC[C@H]2O[C@@H](n3cc(C)c(=O)[nH]c3=O)C[C@@H]2O)cc1	4	-21	0	10	-9	-7
O=C(NNc1ccccc1Br)C(O)(c1cccc(C(F)(F)F)c1)c1cccc(C(F)(F)F)c1	-18	36*	-4	-22	-9	29*
CC(=O)c1ccc(OCC(=O)OCC(=O)Nc2sccc2C(N)=O)cc1	-22	35*	12	-10	2	20
Cc1ccccc1NC(=O)Cc1nc(COC(=O)Cc2cccc(C(F)(F)F)c2)cs1	-8	3	-7	-11	-3	12
CCCCCCCCCCOC(=O)Cn1c(COc2ccccc2)[n+](C)c2ccccc21	-16	70*	-1	-30	-6	33*
SMILES	CHRM5 PAM	M1 antag	CHRM5 agonist	M1 PAM	M1 ag	M5 antag
CCOC(=O)Nc1ccc2c(c1)N(C(=O)OC)c1ccccc1CC2	0	-2	-3	3	-2	1
CN(Cc1ccccc1)C(=O)c1ccc(Cc2cn(C)c3ccccc23)nc1	-1	-11	1	4	-2	2
CCN(CC)C(=O)N1c2ccccc2Sc2ccccc21	-6	-7	-9	2	-8	9
Cc1noc(C)c1CN(C(=S)NC1CC2CCC1C2)c1ccccc1 (centres undefined)	23*	6	-7	-13	-10	-5
CCOC(=O)Cc1csc(NC(=O)c2ccc(NC(C)=O)cc2)n1	-9	-4	-3	6	-1	4
Cc1cc(Nc2ccccc2)nc(NCc2ccccc2)n1	-14	13	5	-13	-2	30*
COc1ccc(-n2cnnc2SCC(=O)NC2CC2)cc1	2	-6	0	8	-3	-1
Cc1cccc(C)c1-n1nnnc1C(c1cccs1)N1CCN(C/C=C/c2ccccc2)CC1 (centres undefined)	-22	26	-8	-24	-7	29*
COc1ccc(-c2cc(=O)c3ccc(O)cc3o2)cc1OC	-2	-2	-1	-2	-2	1
O=C(NCc1cccc(Cl)c1)c1cc(=O)[nH]c2ccccc12	-3	7	-1	0	-4	3
COC(=O)[C@@]1(Cc2ccccc2)[C@H]2C(=O)N(C)C(=O)[C@H]2[C@H]2CN=C(SCC3CC3)N21	-3	-11	-1	5	-4	18
O=C(Nc1ccc(-c2nc3ccc(NC(=O)c4cccs4)cc3[nH]2)cc1)c1cccs1	-14	38*	0	-17	-5	27*
COc1ccc(-n2nc([N+](=O)[O-])c(=NCc3cccnc3)n2O)cc1	-3	-4	0	5	0	-3
COc1ccc2c(c1)C(=O)C1(CC2)OC1c1cccnc1 (centres undefined)	-1	-3	-1	3	-8	3
COCCNC(=O)C1(C)CCCN(C(=O)c2ccc(C#N)cc2)C1 (centres undefined)	2	-11	2	9	-2	1
C=CCNC(=S)N/N=C/c1ccc(C)cc1C	21*	-14	1	11	-2	-15
COCCNc1nc(N2CCCCC2)c2cnn(C)c2n1	18*	-14	-2	7	-2	-26
CCCCCc1nc2sc3c(c2c(=O)n1NC(=O)c1ccc([N+](=O)[O-])cc1)CC(C)(C)OC3	-16	21	0	-23	-4	34*

Compound activity as filed in PubChem BioAssay.
